# Laboratory results published in ChEMBL document CHEMBL4732107, “Synthesis and anticancer activity evaluation of naphthalene-substituted triazole spirodienones” (Eur J Med Chem, 2021).
# What was measured:
# [1] = system: HeLa; assay: Antiproliferative activity against human HeLa cells assessed as reduction in cell viability measured after 5 days by beckman coulter counting method; type: functional, cell-based; conditions: 120 h
# [2] = target: Tyrosine-protein kinase JAK2 (Homo sapiens, UniProt O60674); assay: Inhibition of JAK2 (unknown origin)
# Method in brief: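 Kinase inhibition was measured in two independent repeats, and IC50 is reported as their average with SD.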
# [3] = system: MDA-MB-231; assay: Cell cycle arrest in human MDA-MB-231 cells assessed as accumulation at S phase at 1 uM measured after 24 hrs by propidium iodide staining based flow cytometry (reference value: 19.84%); type: functional
# [4] = Toxicity in mouse implanted with mouse 4T1 cells assessed as change in body weight at 1 to 2 mg/kg, ip administered daily for 12 days measured daily during compound dosing; type: organism-based; conditions: in vivo, 288 h, dose 1-2 mg/kg, time 12 day
# Method in brief: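 Mice bearing orthotopic 4T1 tumors were randomized into 4 groups (n = 6) once tumors reached about 100 mm2. Groups received vehicle, test compound at 1 or 2 mg/kg, or doxorubicin at 1 mg/kg, given i.p. every day. Body weight and tumor volume were recorded daily. Tumors were excised and weighed at the end, and inhibition was calculated against the saline control.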
# [5] = Acute toxicity in Kunming mouse assessed as clinical change in skin at 40 mg/kg, ip administered as single dose; type: organism-based; conditions: in vivo
# Method in brief: (§1)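 Kunming mice in four groups (n = 8, half male, half female) got one intraperitoneal dose of 10, 20 or 40 mg/kg, or vehicle. Body weights were recorded daily after dosing. Eyes, skin and fur were checked for clinical signs. Mortality was recorded. Mice were dissected to look for ascites and to assess liver volume.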
# [6] = Acute toxicity in Kunming mouse assessed as clinical change in fur at 40 mg/kg, ip administered as single dose; type: organism-based; conditions: in vivo; method in brief: as §1
# [7] = system: A549; assay: Antiproliferative activity against human A549 cells assessed as reduction in cell viability measured after 5 days by beckman coulter counting method; type: functional, cell-based; conditions: A549, 120 h
# Method in brief: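 Cells kept in DMEM with 10% FBS, 4 mM glutamine, 1 mM sodium pyruvate, penicillin/streptomycin and amphotericin, at 37 °C in 5% CO2. Seeded at 20,000 per well, then exposed to 5 concentrations for 5 days, with DMSO as vehicle. Viable cells counted on a cell viability analyzer. Viability expressed as treated/vehicle count, and IC50 taken from dose-response curves.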
# [8] = Acute toxicity in Kunming mouse assessed as development of ascites at 40 mg/kg, ip administered as single dose; type: organism-based; conditions: in vivo; method in brief: as §1
# [9] = system: MDA-MB-231; assay: Induction of apoptosis in human MDA-MB-231 cells assessed as viable cells at 1 uM measured after 24 hrs by annexin V-FITC/propidium iodide staining based flow cytometry (reference value: 90.9%); type: functional; conditions: read-out: Activity
# Sequence of Tyrosine-protein kinase JAK2 (O60674 whole entry): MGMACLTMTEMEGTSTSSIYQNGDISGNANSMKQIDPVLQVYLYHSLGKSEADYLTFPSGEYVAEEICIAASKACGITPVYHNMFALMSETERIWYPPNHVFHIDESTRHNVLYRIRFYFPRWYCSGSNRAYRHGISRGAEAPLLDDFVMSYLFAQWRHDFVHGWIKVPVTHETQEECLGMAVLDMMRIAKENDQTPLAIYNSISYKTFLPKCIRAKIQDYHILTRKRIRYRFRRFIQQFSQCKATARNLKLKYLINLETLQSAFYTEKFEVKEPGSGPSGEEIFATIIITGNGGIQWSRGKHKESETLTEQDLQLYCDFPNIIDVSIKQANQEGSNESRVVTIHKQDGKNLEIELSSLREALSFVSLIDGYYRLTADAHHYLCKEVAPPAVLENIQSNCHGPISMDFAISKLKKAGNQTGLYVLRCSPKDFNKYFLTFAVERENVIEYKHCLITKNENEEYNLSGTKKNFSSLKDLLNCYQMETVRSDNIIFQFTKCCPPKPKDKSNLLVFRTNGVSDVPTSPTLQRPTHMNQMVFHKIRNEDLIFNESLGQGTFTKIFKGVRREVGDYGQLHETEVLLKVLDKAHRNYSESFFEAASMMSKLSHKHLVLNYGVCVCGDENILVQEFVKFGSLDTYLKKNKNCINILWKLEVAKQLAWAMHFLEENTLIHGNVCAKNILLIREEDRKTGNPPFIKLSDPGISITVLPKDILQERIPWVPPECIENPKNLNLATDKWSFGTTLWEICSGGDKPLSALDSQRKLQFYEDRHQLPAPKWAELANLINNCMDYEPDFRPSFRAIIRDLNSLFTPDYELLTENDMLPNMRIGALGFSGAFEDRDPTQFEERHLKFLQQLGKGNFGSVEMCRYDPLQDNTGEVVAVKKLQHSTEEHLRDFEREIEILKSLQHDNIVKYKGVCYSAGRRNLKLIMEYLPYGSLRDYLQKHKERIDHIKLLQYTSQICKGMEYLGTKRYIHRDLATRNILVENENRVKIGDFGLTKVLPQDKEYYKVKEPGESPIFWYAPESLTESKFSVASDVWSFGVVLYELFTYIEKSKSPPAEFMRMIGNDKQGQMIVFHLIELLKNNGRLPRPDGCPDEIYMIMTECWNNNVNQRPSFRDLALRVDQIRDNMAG
compound,measurement,setting,value
O=C1C=CC2(C=C1)OCC(=O)N2c1nc(-c2cccc3ccccc23)nn1-c1ccccc1,IC50,[1],70 nM
same,IC50,[2],59000 nM
same,Activity,[3],36.99%
same,Activity,[4],Non-Toxic
same,Activity,[5],Non-Toxic
same,Activity,[6],Non-Toxic
same,IC50,[7],80 nM
same,Activity,[8],Toxic
same,viability at 1 µM,[9],35.7%
